The list is not random: actives were taken first. Their share in the collection is about 3.1%.
GalR3 antag – human GalR3 antagonism. O60755. HEK293 GalR3-CNG cAMP membrane potential fluorescence; galR3 body fused to GalR1 C-terminus. inhibition, % at 3 µM. hit rate 0.44% among 360,000. AID 651719;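 active = inhibition above the screen-wide average plus 3 SD, cut at about 13% in these data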;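 note: forskolin and galanin both at EC90 stimulate the cells; cAMP rise reported by CNG channel membrane potential dye signal; 0% = forskolin plus galanin with DMSO and 100% = forskolin alone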
Target sequence (O60755 1-299 limits assumed): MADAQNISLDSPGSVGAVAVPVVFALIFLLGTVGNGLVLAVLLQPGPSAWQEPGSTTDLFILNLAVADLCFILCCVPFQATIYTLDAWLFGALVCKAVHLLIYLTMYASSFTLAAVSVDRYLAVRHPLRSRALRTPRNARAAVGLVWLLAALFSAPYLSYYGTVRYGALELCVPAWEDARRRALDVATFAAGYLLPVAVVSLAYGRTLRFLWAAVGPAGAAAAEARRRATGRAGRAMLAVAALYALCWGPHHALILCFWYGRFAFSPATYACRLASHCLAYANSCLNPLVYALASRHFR
OX1R antag-1 – OX1R (human) antagonism | O43613 | OX1R-expressing cells, FRET antagonist read-out | inhibition, % at 6.6 µM | hit rate 1.8% among 330,000; in the data active = inhibition mostly above about 38%, no sharp cut-off; inactive = mostly below about 40%;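 note: 0% = agonist challenge alone and 100% = reference antagonist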
CHO parental Ca – counter-screen: ATP calcium response change in parental CHO cells; inhibition, % at 5.6 µM; AID 463079; hit rate 0.63% among 330,000; parental CHO-K1, ATP-induced calcium, Fluo-8 fluorescence;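 active = inhibition above that plate's mean sample inhibition plus 3 SD, cut at about 26% in these data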;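 note: 0% = ATP-challenged DMSO wells and 100% = DMSO wells without ATP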
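Assay system: untransfected parental CHO cell line. Also added: ATP agonist challenge. Dosing: one dose, 5.6 µM nominal. Measured by: Fluo-8 fluorescence. Read-out: % inhibition. Benchmarks: ATP wells versus no-ATP DMSO wells. Repeats: no replicates.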
GPR7 antag – antagonists of human GPR7 (neuropeptides B/W receptor 1). P48145. GPR7-expressing cells, fluorescence antagonist assay. inhibition, % at 4.4 µM. hit rate 1.1% among 290,000. AID 1861; in the data active = inhibition above about 16%, passing the limit was not always enough;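 note: cells stimulated with the agonist NPW; 0% = agonist with vehicle and 100% = vehicle without agonist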
Target sequence (P48145 whole entry, looked up): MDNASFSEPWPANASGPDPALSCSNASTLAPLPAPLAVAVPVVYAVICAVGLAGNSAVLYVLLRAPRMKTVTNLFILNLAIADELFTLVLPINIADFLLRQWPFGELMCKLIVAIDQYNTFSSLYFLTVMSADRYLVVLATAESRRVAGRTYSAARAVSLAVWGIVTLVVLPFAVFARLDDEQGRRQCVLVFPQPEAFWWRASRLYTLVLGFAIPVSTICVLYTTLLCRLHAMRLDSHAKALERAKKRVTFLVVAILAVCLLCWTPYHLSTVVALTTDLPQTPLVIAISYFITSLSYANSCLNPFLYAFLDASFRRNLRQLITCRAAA
OX1R antag-2 – antagonists of human orexin 1 receptor | inhibition, % at 5 µM | CHO/OX1R cells, Fluo-8 calcium fluorescence, orexin A | hit rate 0.43% among 330,000 | O43613;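 active = inhibition above its plate's threshold, mean inhibition of all tested compounds on the plate plus 3 SD, cut at about 37% in these data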;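 note: 0% = orexin A challenge wells and 100% = SB-334867-A antagonist wells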
Starred values were filed as active, the others as inactive; nt = no result given.

SMILES | GalR3 antag | OX1R antag-1 | CHO parental Ca | GPR7 antag | OX1R antag-2
CN1/C(=C\C(=O)COC(=O)c2ccc(O)cc2)C(C)(C)c2ccccc21 | -4 | 29 | 54* | -14 | 47*
O=C(CCOc1ccccc1)Nc1cccc(S(=O)(=O)Nc2ccccc2Cl)c1 | 6 | 55 | 37* | -8 | 57*
CCOCCCNC(=O)C1CCCN(S(=O)(=O)CC)C1 (stereo not drawn) | 2 | 9 | -2 | -6 | -14
CC(C)(C)C(=O)NCC12C=CC(O1)C1C(=O)N(c3ccccc3)C(=O)C12 (stereo not drawn) | -9 | 2 | -11 | -11 | -19
COCCN1C(=O)COc2ccccc2C1C(=O)NC1CCCCC1 (stereo not drawn) | -7 | nt | nt | nt | nt
N#CC[C@H](c1ccccc1)N1CCN(Cc2ccccc2)CCC1=O | -6 | 27 | -20 | 3 | -26
O=C(COC(=O)c1ccc2c(c1)S(=O)(=O)N=C1CCCCCN12)NCc1cccs1 | -6 | 16 | -9 | -4 | -25
COc1cccc2[nH]c(C(=O)NC(C)c3ccccc3)cc12 (stereo not drawn) | -4 | -11 | -10 | -9 | -19
C=CCN(CC=C)C(=O)CCc1nnc(CCc2c[nH]c3ccccc23)o1 | 0 | -2 | -6 | 7 | -31
O=C1c2ccccc2C(c2nnnn2-c2ccc3c(c2)OCCO3)N1Cc1ccccc1 (stereo not drawn) | -6 | nt | nt | nt | nt
Nc1nc(N)c(N=O)c(OCC2CCCCC2)n1 | nt | 40* | -21 | -24 | -22
O=P(OC1CCCCC1)(OC1CCCCC1)C(O)c1ccc(Cl)cc1Cl (stereo not drawn) | -6 | 10 | -21 | 4 | -25
O=C(c1ccc(F)cc1)N1CCN2C(=O)c3ccccc3C12c1ccc(Cl)cc1 (stereo not drawn) | -10 | 27 | -26 | 16* | -28
COc1ccc(NC(=S)NC(NC(=O)c2cccc(Cl)c2)C(Cl)(Cl)Cl)c([N+](=O)[O-])c1 (stereo not drawn) | -3 | 31 | 26* | -4 | 7
Cc1ccc(-c2nc(N3CCOCC3)sc2C(=O)N2CCCCC2)cc1 | -3 | 18 | -31 | 25* | -9
Nc1c(C(=O)Nc2nccs2)sc2nc(-c3cccs3)cc(C(F)(F)F)c12 | -5 | 49 | 42* | -1 | 47*
COc1ccc(CNC(=O)c2cc(-c3ccncc3)nc3c(C)cc(C)cc23)cc1OC | 3 | 48* | -19 | -4 | -8
Cc1nc2c3ccccc3nc(NNC(=O)CCC(=O)NCCC(C)C)n2n1 | -1 | 14 | -7 | -8 | -5
CCOC(=O)CNC(=O)N(C)[C@H]1C[C@H]2c3[nH]c4c(-c5ccccc5)cccc4c3CCN2C(=O)[C@H]1[C@H](C)O | -6 | nt | nt | nt | nt
Cc1ccc(C2NC(=O)c3[nH]nc(-c4ccccc4)c32)cc1 (stereo not drawn) | -1 | nt | nt | nt | nt
COc1ccc(OC)c2[nH]c(=O)c(CCNC(=O)C(C)C)cc12 | -1 | 6 | 11 | -15 | -12
C[C@H]1CN([C@@H](C)CO)C(=O)c2c(c3ccccc3n2C)-c2ccccc2CO[C@H]1CN(C)C(=O)Nc1cccc(F)c1 | -5 | nt | nt | nt | nt
O=C(Nc1ccccc1)N1c2ccccc2SC1c1ccco1 (stereo not drawn) | -8 | nt | nt | nt | nt
CC1CC(C)CN(CCOc2ccccc2-c2ccccc2)C1 (stereo not drawn) | 0 | 7 | 2 | 25* | -2
O=C(/C=C/c1cccc([N+](=O)[O-])c1)NCc1cccnc1 | 5 | 72* | 5 | 7 | -14
SMILES | GalR3 antag | OX1R antag-1 | CHO parental Ca | GPR7 antag | OX1R antag-2
COc1ccc(Nc2c(-c3ccc(C)cc3)nc3cnccn23)cc1 | 3 | 13 | -14 | 17* | -26
O=C1C(Cl)=C(Nc2ccc(O)cc2)C(=O)c2ccccc21 | -7 | 156* | 45* | 38* | 44*
Cc1nnc(NC(=O)c2sc3nc(-c4cccs4)cc(C(F)(F)F)c3c2N)s1 | -2 | 19 | 42* | 5 | 85*
COc1ccc(C(=O)c2[nH]c(N)c(C(=O)NCCc3c[nH]c4ccccc34)c2-c2ccccc2C(F)(F)F)cc1 | -5 | nt | nt | nt | nt
CC(=O)Nc1ccc(NC(=O)c2nc(S(=O)(=O)Cc3cccc(C)c3)ncc2Cl)cc1 | 0 | 5 | 26 | 17 | 25
COCCOc1nc2c(c(=O)n(C)c(=O)n2C)n1Cc1cccc(OC)c1 | -4 | 5 | 45* | -9 | -7
O=C(N/N=C/c1ccccc1C(F)(F)F)c1ccc2nc[nH]c2c1 | -7 | 17 | -6 | -9 | -2
Cc1ccccc1OCCN1C(=O)C(=O)c2cccc(C)c21 | -13 | 15 | -17 | 21* | -11
COc1cc(CCN=Cc2cccc(OC)c2O)c([N+](=O)[O-])cc1OC | -2 | nt | nt | nt | nt
CC1CCN(C(=O)C(C)Sc2nc(-c3ccccc3)cc(C(F)(F)F)n2)CC1 (stereo not drawn) | -5 | 11 | 30* | 1 | -30
CN(C)S(=O)(=O)c1ccc(C(=O)OCc2ccc([N+](=O)[O-])cc2)cc1 | -2 | 12 | -3 | 6 | -9
O=C(CSCC(=O)N1CCCc2ccccc21)Nc1nc(-c2ccccc2)cs1 | nt | 33* | -1 | -12 | -24
CC(C)C[C@@H]1COc2cccc(NC3CC3)c2S(=O)(=O)N1 | -7 | nt | nt | nt | nt
CCCCOCC1CN(CCCC)S(=O)(=O)c2c(cccc2N(C)S(=O)(=O)c2ccc(C)cc2)O1 (stereo not drawn) | -7 | nt | nt | nt | nt
CC1(C)CSC(=NCCc2ccccc2)N1 | -8 | 23 | 0 | -4 | -8
O=C(CCCc1nc(-c2ccc(Cl)cc2)no1)NC1CCCC1 | -5 | 38 | 48* | 15 | 11
O=C(/C=C/c1ccc(Br)cc1)c1ccco1 | 6 | 4 | -11 | 22* | -7
Cc1ccc(C(=O)NCC(=O)NCC(c2cccs2)N(C)C)cc1C (stereo not drawn) | -1 | 3 | -10 | nt | 6
COc1ccc(CO[C@@H]2O[C@H](CO)[C@@H](O)[C@H](O)[C@H]2NC(C)=O)cc1OC | 0 | nt | nt | 6 | nt
O=C(O)c1cc(-c2ccc(-c3ccc(F)cc3)o2)nc2ccccc12 | -6 | 12 | -4 | -7 | -17
Cc1cc(Cl)ccc1NC(=S)NCc1ccc(F)cc1 | -4 | 3 | 42* | -15 | 35
CC(C)CNC(=O)c1ccccc1NC(=O)c1ccccc1N(C)S(=O)(=O)c1ccccc1 | -5 | 69* | -25 | -4 | -1
COc1ccc(NC(=S)NC(NC(=O)c2cccc(C)c2)C(Cl)(Cl)Cl)c([N+](=O)[O-])c1 (stereo not drawn) | -4 | 61 | -9 | -10 | -13
COc1cccc(C(=O)N[C@H](C(=O)N2CCC[C@H]2C(=O)NC2CCCC2)C2CCCCC2)c1 | -7 | nt | nt | nt | nt
CS(=O)(=O)N(CC(=O)N1CCc2ccccc2C1)c1ccccc1F | -2 | 2 | -15 | nt | -7
CCOC(=O)c1oc2ccccc2c1N | -6 | 17 | 2 | -4 | 2

Assay outcomes from PubChem.
